# Data reported in ChEMBL document CHEMBL4350966 (J Med Chem, 2019).
# Assays:
# fMet-Leu-Phe receptor [1] = biological target: T1, fMet-Leu-Phe receptor (Homo sapiens, UniProt P21462); test: Biased agonist activity at human FPR1 expressed in FlpIn-CHO cells assessed as intracellular calcium mobilization by Fluo-4-AM dye based fluorescence assay; assay type: functional, cell-based
# T1 sequence (P21462 whole entry): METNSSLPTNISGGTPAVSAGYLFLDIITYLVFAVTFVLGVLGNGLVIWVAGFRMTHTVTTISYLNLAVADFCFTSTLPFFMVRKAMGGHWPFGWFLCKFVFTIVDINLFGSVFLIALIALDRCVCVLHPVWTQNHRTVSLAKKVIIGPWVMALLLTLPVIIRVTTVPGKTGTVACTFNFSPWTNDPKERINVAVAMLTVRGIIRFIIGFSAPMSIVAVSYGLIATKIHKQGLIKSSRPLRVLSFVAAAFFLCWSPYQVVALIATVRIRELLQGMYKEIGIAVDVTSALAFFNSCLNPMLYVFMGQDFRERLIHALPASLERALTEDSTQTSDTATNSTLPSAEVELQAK
# Summary of the method: (§1)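 Agonist transduction coefficients (Log(τ/KA)) for each signaling output estimated with an extension of the Black-Leff operational model. Values normalized to a reference ligand and to Ca2+ mobilization as reference pathway, giving ΔLog(τ/KA) and Log(bias factors). Data are mean ± SEM of 4 independent experiments, each performed in duplicate.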
# fMet-Leu-Phe receptor [2] = biological target: T1, fMet-Leu-Phe receptor; test: Biased agonist activity at human FPR1 expressed in FlpIn-CHO cells assessed as stimulation of ERK1/2 phosphorylation measured after 7 mins by Alphascreen assay; assay type: cell-based; summary of the method: as §1
# [3] = Intrinsic clearance in human liver microsomes assessed per mg protein; assay type: ADME, Microsome
# Summary of the method: (§2)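 Intrinsic clearance measured in vitro in mouse and human liver microsomes; reported as μL/min/mg protein.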
# [4] = Kinetic solubility of the compound at pH 2; assay type: physicochemical; conditions: buffer, read-out: Kinetic_solubility
# Summary of the method: (§3)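 Kinetic solubility measured by nephelometry at pH 2.0 and pH 6.5; reported in μg/mL.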
# [5] = Kinetic solubility of the compound at pH 6.5; assay type: physicochemical; conditions: buffer, read-out: Kinetic_solubility; summary of the method: as §3
# [6] = Protein binding in human plasma by chromatographic method; assay type: ADME, cell-free; conditions: read-out: PPB (converted)
# Summary of the method: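 Human plasma protein binding estimated by a chromatographic method; reported as percent bound.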
# [7] = Lipophilicity, log P of the compound by chromatographic method; assay type: physicochemical
# Summary of the method: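 Lipophilicity ([…]) measured chromatographically.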
# [8] = biological target: T2, N-formyl peptide receptor 2 (Homo sapiens, UniProt P25090); test: Biased agonist activity at human FPR2 expressed in FlpIn-CHO cells assessed as intracellular calcium mobilization by Fluo-4-AM dye based fluorescence assay; assay type: functional, cell-based; summary of the method: as §1
# T2 sequence (P25090 whole entry): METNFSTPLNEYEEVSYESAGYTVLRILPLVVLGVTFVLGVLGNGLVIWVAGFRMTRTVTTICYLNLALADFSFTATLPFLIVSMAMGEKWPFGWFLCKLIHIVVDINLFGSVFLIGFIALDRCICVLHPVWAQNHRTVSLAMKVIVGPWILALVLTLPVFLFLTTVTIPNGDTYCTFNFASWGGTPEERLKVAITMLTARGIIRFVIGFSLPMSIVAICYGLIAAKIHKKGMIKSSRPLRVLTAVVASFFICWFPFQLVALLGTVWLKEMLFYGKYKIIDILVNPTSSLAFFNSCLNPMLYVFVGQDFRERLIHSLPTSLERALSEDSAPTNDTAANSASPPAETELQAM
# [9] = biological target: T2, N-formyl peptide receptor 2; test: Biased agonist activity at human FPR2 expressed in FlpIn-CHO cells assessed as stimulation of ERK1/2 phosphorylation measured after 7 mins by Alphascreen assay; assay type: cell-based; summary of the method: as §1
# [10] = Intrinsic clearance in mouse liver microsomes assessed per mg protein; assay type: ADME, Microsome; summary of the method: as §2
# [11] = biological target: T3, fMet-Leu-Phe receptor (Homo sapiens) (UniProt P21462); test: Bias factor, transduction co-efficient for biased agonist activity at human FPR1 expressed in FlpIn-CHO cells assessed as stimulation of ERK1/2 phosphorylation relative to 1-(4-chlorophenyl)-3-(5-isopropyl-1-methyl-3-oxo-2-phenyl-2,3-dihydro-1H-pyrazol-4-yl)urea to transduction co-efficient for …; assay type: functional, cell-based
# T3 sequence (whole entry): T1 sequence (P21462 whole entry)
Compound,EC50 (fMet-Leu-Phe receptor [1]; read-out: pEC50 (converted)) [µM],EC50 (fMet-Leu-Phe receptor [2]; read-out: pEC50 (converted)) [µM],also measured
COc1cccc(OC)c1Cc1cc(C)nn(CC(=O)Nc2ccc(Cl)cc2)c1=O,2.82,2.63,
COc1ccc(OC)c(Cc2cc(C)nn(CC(=O)Nc3ccc(Cl)cc3)c2=O)c1,6.31,,
COc1ccccc1Cc1cc(C(F)(F)F)nn(CC(=O)Nc2ccc(Cl)cc2)c1=O,> 100,> 100,
Cc1cc(Cc2ccc(F)cc2)c(=O)n(CC(=O)Nc2ccc(Br)cc2[N+](=O)[O-])n1,> 100,> 100,
CCCCC(C(=O)Nc1ccc(Br)cc1)n1nc(C)cc(Cc2cccc(OC)c2OC)c1=O (stereo not drawn),0.00646,0.245,
COc1cccc(Cc2cc(C)nn(C(C)C(=O)Nc3ccccc3F)c2=O)c1 (stereo not drawn),> 100,> 100,
COc1ccccc1Cc1cc(C)nn(CC(=O)Nc2ccccc2Cl)c1=O,> 100,> 100,
CCc1ccc(NC(=O)Cn2nc(C)cc(Cc3ccccc3OC)c2=O)cc1,> 100,,
COc1cccc(Cc2cc(C)nn(CC(=O)Nc3ccc(Cl)cc3F)c2=O)c1,> 100,5.62,
COc1ccc(NC(=O)Cn2nc(C)cc(Cc3ccccc3OC)c2=O)cc1,> 100,,
COc1ccccc1Cc1cc(C)nn(CC(=O)Nc2cccc(C#N)c2)c1=O,> 100,> 100,
COc1ccc(Cc2cc(C)nn(C(C)C(=O)Nc3ccc(Br)cc3)c2=O)cc1 (stereo not drawn),> 100,,
COc1ccccc1Cc1cc(C)nn(CC(=O)Nc2ccc(Cl)cc2Cl)c1=O,> 100,> 100,
Cc1cc(Cc2ccc(F)cc2)c(=O)n(CC(=O)Nc2c(F)cc(F)cc2[N+](=O)[O-])n1,> 100,> 100,
CCCCC(C(=O)Nc1ccc(Cl)cc1)n1nc(C)cc(Cc2cccc(OC)c2)c1=O (stereo not drawn),5.25,0.126,
Cc1cc(Cc2cccc(F)c2)c(=O)n(C(C)C(=O)Nc2ccc(Br)cc2)n1 (stereo not drawn),> 100,,
COc1cccc(Cc2cc(C)nn(C(C)C(=O)Nc3cccc(F)c3)c2=O)c1 (stereo not drawn),> 100,,
COc1ccccc1Cc1cc(C)nn(CC(=O)Nc2c(F)cc(Cl)cc2F)c1=O,> 100,> 100,
COc1cccc(Cc2cc(C)nn(C(C)C(=O)Nc3ccc(F)cc3)c2=O)c1 (stereo not drawn),> 100,,
COc1ccccc1Cc1cc(C)nn(CC(=O)Nc2ccccc2C#N)c1=O,> 100,> 100,
CCCCC(C(=O)Nc1ccc(Br)cc1)n1nc(C)cc(Cc2cccc(OC)c2)c1=O (stereo not drawn),11.5,0.148,
Cc1cc(Cc2ccc(F)cc2)c(=O)n(C(C)C(=O)Nc2ccc(Br)cc2)n1 (stereo not drawn),> 100,,
CCCCC(C(=O)Nc1ccc(Cl)cc1)n1nc(C)cc(Cc2ccccc2OC)c1=O (stereo not drawn),,,microsomal CLint [10]: 233 µL/min/mg; solubility kinetic [4]: < 0.78 µg/mL; solubility kinetic [5]: < 0.78 µg/mL; fraction unbound [6]: 0.016; logP [7]: 5.2; EC50 [8]: 0.0513 µM; EC50 [9]: 0.0708 µM; EC50 (fMet-Leu-Phe receptor [1]): 0.891 µM; EC50 (fMet-Leu-Phe receptor [2]; read-out: EC50): 0.083 µM; fold change (FC) [11]: 20
COc1cccc(Cc2cc(C)nn(C(C)C(=O)Nc3ccccc3Cl)c2=O)c1 (stereo not drawn),> 100,> 100,
COc1ccccc1Cc1cc(C)nn(CC(=O)Nc2ccc(OC(F)(F)F)cc2)c1=O,> 100,> 100,
COc1cccc(Cc2cc(C)nn(CC(=O)Nc3c(F)cc(Cl)cc3F)c2=O)c1,> 100,> 100,
COc1cccc(Cc2cc(C)nn(CC(=O)Nc3ccc(Cl)cc3)c2=O)c1OC,0.224,0.17,
COc1ccccc1Cc1cc(C)nn(CC(=O)Nc2cccc(Cl)c2)c1=O,> 100,> 100,
COc1cccc(Cc2cc(C)nn(C(C)C(=O)Nc3cccc(Cl)c3)c2=O)c1 (stereo not drawn),> 100,> 100,
COc1ccccc1Cc1cc(C)nn(CC(=O)Nc2ccc(Cl)cc2F)c1=O,> 100,> 100,

# Now from value to molecule, other results behind:
EC50 (fMet-Leu-Phe receptor [1]; read-out: pEC50 (converted)) [µM],EC50 (fMet-Leu-Phe receptor [2]; read-out: pEC50 (converted)) [µM],Compound,also measured
> 100,,Cc1cc(Cc2ccccc2F)c(=O)n(C(C)C(=O)Nc2ccc(Br)cc2)n1 (stereo not drawn),
0.155,0.145,COc1cccc(Cc2cc(C)nn(C(C)C(=O)Nc3ccc(Cl)cc3)c2=O)c1OC (stereo not drawn),
6.17 to 25.1,,COc1cccc(Cc2cc(C)nn(C(C)C(=O)Nc3ccc(Cl)cc3)c2=O)c1 (stereo not drawn),microsomal CLint [3]: 273 µL/min/mg; solubility kinetic [4]: < 1.6 µg/mL; solubility kinetic [5]: < 1.6 µg/mL; fraction unbound [6]: 0.026; logP [7]: 4; EC50 [8]: > 100 µM; EC50 [9]: 9.55 µM
> 100,> 100,COc1ccccc1Cc1cc(C)nn(CC(=O)Nc2ccc(C#N)cc2)c1=O,
> 100,0.331,CCCCC(C(=O)Nc1ccc(Br)cc1)n1nc(C)cc(Cc2ccccc2OC)c1=O (stereo not drawn),
> 100,1.86,CCC(C(=O)Nc1ccc(Cl)cc1)n1nc(C)cc(Cc2ccccc2OC)c1=O (stereo not drawn),
17.4,1.38,COc1ccccc1Cc1cc(C)nn(C(C)C(=O)Nc2ccc(Cl)cc2)c1=O (stereo not drawn),
> 100,,COc1ccccc1Cc1cc(C)nn(C(C)C(=O)Nc2ccc(Br)cc2)c1=O (stereo not drawn),
0.055,0.0933,CCCCC(C(=O)Nc1ccc(Cl)cc1)n1nc(C)cc(Cc2cccc(OC)c2OC)c1=O (stereo not drawn),EC50 [8]: 0.0525 µM; EC50 [9]: 0.0617 µM
> 100,,COc1ccccc1Cc1cc(C)nn(CC(=O)Nc2ccc(Cl)cc2)c1=O,
> 100,> 100,CCCCC(C(=O)Nc1ccc(Cl)cc1)n1nc(C(F)(F)F)cc(Cc2ccccc2OC)c1=O (stereo not drawn),
9.77,6.31,CCCC(C(=O)Nc1ccc(Cl)cc1)n1nc(C)cc(Cc2ccccc2OC)c1=O (stereo not drawn),
> 100,> 100,COc1ccccc1Cc1cc(C)nn(C(C(=O)Nc2ccc(Cl)cc2)C2CC2)c1=O (stereo not drawn),
> 100,2.82,COc1ccccc1Cc1cc(C)nn(C(C(=O)Nc2ccc(Cl)cc2)C(C)C)c1=O (stereo not drawn),
